High-throughput results: PubChem BioAssay, several laboratories
A selection: hits, their analogues and other compounds. The true share with any hit is near 2.6%.
PolyA inhibitor: polyadenylation inhibitors in yeast reporter cells, primary screen, luminescence, S. cerevisiae. AID 1875, 2009. activity score, % at 12 µM. actives 0.02% (n = 300,000). S. cerevisiae SKY197-pL101 polyadenylation reporter, beta-gal luminescence; efflux-impaired pdr1/pdr3 knockout yeast; score 100 = 6 SD above DMSO;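 active = lowest replicate activity score at least 50, where 100 means six control SD above control mean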;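 note: yeast exposed to compound for 9 h at 30 °C; higher score means more reporter readthrough which indicates perturbed polyadenylation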
CHT block: inhibitors of human choline transporter CHT. High affinity choline transporter 1 (Homo sapiens), Q9GZV3. CHT-expressing cells, membrane potential dye, choline response; hits give low values. B-score at 10 µM. actives 0.86% (n = 310,000). AID 488975, 2010;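 active = B-score over 3 SD under the library average, and starting fluorescence ratio not unusually high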;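 note: choline stimulus applied at its EC90 after an EC20 pre-addition; B-score computed on integrated fluorescence ratio after choline addition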
Target sequence (Q9GZV3 whole entry, looked up): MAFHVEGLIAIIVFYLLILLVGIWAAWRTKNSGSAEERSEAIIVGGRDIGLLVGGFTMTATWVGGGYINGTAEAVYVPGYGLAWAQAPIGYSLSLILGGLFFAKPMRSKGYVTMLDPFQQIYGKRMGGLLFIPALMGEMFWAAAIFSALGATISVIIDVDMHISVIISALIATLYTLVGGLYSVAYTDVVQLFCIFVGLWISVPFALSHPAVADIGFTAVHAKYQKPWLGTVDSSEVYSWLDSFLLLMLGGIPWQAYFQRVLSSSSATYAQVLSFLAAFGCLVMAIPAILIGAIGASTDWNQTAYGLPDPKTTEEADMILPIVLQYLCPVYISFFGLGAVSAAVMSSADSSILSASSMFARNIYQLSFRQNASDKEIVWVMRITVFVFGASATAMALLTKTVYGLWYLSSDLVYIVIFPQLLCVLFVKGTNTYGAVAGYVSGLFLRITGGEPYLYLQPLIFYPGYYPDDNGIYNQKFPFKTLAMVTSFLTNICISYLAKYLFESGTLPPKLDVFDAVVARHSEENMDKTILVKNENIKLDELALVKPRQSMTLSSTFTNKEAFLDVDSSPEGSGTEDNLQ
T cruzi repl: inhibitors of intracellular T. cruzi growth, primary screen, luminescence, NIH3T3 host cells. inhibition, % (no concentration beside the values). actives 1.4% (n = 300,000). AID 1885, 2009. T. cruzi beta-gal in NIH3T3, 90 h;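 active = mean inhibition across valid replicates above about 55%, limit read from the data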;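 note: signal also drops with host cell toxicity which is not excluded here; 0% = plate median of DMSO wells and 100% = zero luminescence signal; higher percent means less beta-gal luminescence so fewer parasites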
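System: NIH/3T3 fibroblasts plus reporter T. cruzi. Medium: DMEM plus 2% FBS. Probe or stimulus: 5000 reporter trypomastigotes per well. Compound: single 50 nL compound addition per well in DMSO. Incubation: co-culture of at least 90 h after 3 h attachment. Detection: GalScreen β-gal luminescence, detergent lysis, 60 min. Evaluation: parasite load inhibition, %.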
CHT allo act: CHT positive allosteric modulators, primary screen, cell-based, membrane potential dye, choline EC20. High affinity choline transporter 1 (Homo sapiens), Q9GZV3. CHT-expressing cells; hits give high values; LV-AA mutant CHT in HEK293 cells. B-score at 10 µM. actives 0.49% (n = 310,000). AID 488977, 2010;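 active = initial fluorescence not abnormally high and integrated response B-score, plate-corrected, over 3 SD above library mean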
Numbers without * were called inactive; i = inactive; ? = inconclusive; . = no result shown; ! = not confirmed by another sample.

SMILES	PolyA inhibitor	CHT block	T cruzi repl	CHT allo act
CC(C)CC1Nc2ncnc(N3CCN(c4ccccc4)CC3)c2N(Cc2ccccc2)C1=O (stereo not given)	84*	i	25	i
Cc1cc(NC(=O)c2sccc2C)n(-c2nc3ccccc3[nH]2)n1	-22	i	39	i
Nc1cc2c3c(cccc3c1)C(=O)N(CCN1CCCC1)C2=O	-7	i	78*	i
COc1ccc(CCn2c(=N)c(C(=O)NCC3CCCO3)cc3c(=O)n4ccccc4nc32)cc1 (stereo not given)	-8	i	1	i
O=C1CCC(C(=O)N2CCN(c3cnccn3)CC2)CN1CCc1cccc(F)c1 (stereo not given)	1	i	7	i
CCCCc1ccc(NC(=S)NCc2cccs2)cc1	10	i	69*	i
COc1ccc(OC)c(NC(=O)NCc2cccnc2)c1	4	i	1	i
O=C(CCCCCN1C(=O)c2cccc3cccc(c23)C1=O)N1CCOCC1	4	i	16	i
Cc1cc2c(cc1C)NC(c1c(C)n(C)n(-c3ccccc3)c1=O)C1=C(CC(C)(C)CC1=O)N2 (stereo not given)	-13	i	55*	i
CCN(CC)CCn1c(SCC(=O)Nc2ccc(F)cc2)nc2c(sc3ccccc32)c1=O	-6	i	10	i
O=C(OCc1ccc([N+](=O)[O-])cc1)c1cc([N+](=O)[O-])ccc1N1CCOCC1	4	i	17	i
O=C(CSc1nnc(COc2ccc(F)cc2)o1)N1c2ccccc2CCc2ccccc21	2	i	57*	i
Oc1c(Br)cc(Br)cc1/C=N/Nc1ccc(Cl)nn1	3	i	55*	i
CCOc1cc(/C=C2/C(=N)N3C(=NC2=O)SN=C3S(C)(=O)=O)ccc1OS(=O)(=O)c1ccccc1	-6	-5.6*	-13	i
COc1ccc(C2NCCc3c2[nH]c2ccccc32)cc1CN1CCc2cc(OC)c(OC)cc2C1C (stereo not given)	0	.	61*	.
CN1CCC(N(C)S(=O)(=O)c2ccc(NC(=O)COc3ccc(F)cc3Cl)cc2)CC1	?	i	43	i
COc1ccc(-c2cc(C(=O)O)c3c(C)nn(-c4ccccn4)c3n2)cc1	1	i	-23	i
CCOC(=O)NC(=O)/C(C#N)=N/Nc1c(F)cccc1F	-7	i	-1	i
O=C(Oc1c(Cl)cc(Cl)c2cccnc12)c1ccco1	-57	i	68*	i
O=C(CCC1CCCCC1)NCCS(=O)(=O)N1CCN(c2ccc(F)cc2)CC1	20	i	-5	i
CC(C)c1ccc(CNCCCSc2ncccn2)cc1	8	i	71*	i
Cc1c(C(=O)N2CCc3ccccc3C2)oc2ccccc12	-18	i	17	i
COc1ccc2ccccc2c1-c1sc(Nc2ccccc2)n[n+]1-c1ccc(F)cc1	13	i	61*	i
CCCCC(CCC(=O)O)(C(=O)OCC)c1csc(Nc2ccccc2)n1 (stereo not given)	10	i	3	i
CCc1ccc(-n2nnnc2SCC(=O)Nc2ccc(NC(C)=O)cc2)cc1	5	i	55*	i
SMILES	PolyA inhibitor	CHT block	T cruzi repl	CHT allo act
Cc1ccc(N/N=C2\CS(=O)(=O)N(C)c3ccsc32)cc1	-32	i	64*	i
COc1ccc(C)cc1S(=O)(=O)N1CCN(C(=O)c2ncoc2-c2ccccc2F)CC1	-10	i	15	i
Cc1[nH]c2c(Cl)cccc2c(=O)c1CN1CCCCCC1	-8	i	57*	i
C=CCSc1nc2sc3c(c2c(=O)n1-c1ccccc1)CCN(C)C3	24	i	56*	i
OCc1cc(C(O)CNCCCCCCOCCCCc2ccccc2)ccc1O (stereo not given)	-2	-5.8*!	32	i
Cc1ccc(N=Cc2cc(Br)cc(Cl)c2O)cc1	-49	i	-38	i
Cc1cccc(-c2nc(S(=O)(=O)c3ccc(F)cc3)c(NCCCN3CCOCC3)o2)c1	-3	i	-3	i
CCOC(=O)N/N=C\c1ccc([N+](=O)[O-])o1	-16	i	75*	i
Cn1ccnc1C(=O)c1cc(SCC(=O)NC2CC2)nc2ccccc12	0	i	-23	i
COc1cc(-c2cc(-c3ccccc3)nc(SCC(=O)Nc3nccs3)c2C#N)cc(OC)c1OC	16	i	55*	i
